Hits are enriched below; roughly 2% of the tested compounds scored in any of these assays.
T cell HTS = modulators of CD8 T cell-vesicle binding, primary screen, mouse 2C CD8+ T cells, flow cytometry; 2C CD8+ T cell-vesicle binding; active compounds read low; response (vesicle binding), % at 7 µM; 330,000 compounds, 0.068% hits; AID 2052, 2009;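 active = response, share of CD8 T cells binding vesicles, and their 90th percentile fluorescence all below set limits, cut at about 80% in these data, passing the limit was not always enough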;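 note: values below 100% mean blocked vesicle binding to the CD8+ T cells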
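Read-out – percent CD8+ FL2 mean versus row control · System – murine 2C transgenic CD8+ T lymphocytes · Times – 1.5 h cell–vesicle binding at 37 °C, then 20 min icy labelling · Control set – naked vesicles low, QL9 vesicles with vehicle high · Detection – cytometric PE anti-B7-1 and Alexa647 anti-CD8 signals after 1% paraformaldehyde fixation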
Myeloid diff 2 = induction of myeloid progenitor differentiation, primary screen, cell-based, flow cytometry, MLPCN library; ER-HoxA9 myeloid progenitors, lysozyme-GFP differentiation; calls only at 10 µM; 360,000 compounds, 1% hits; AID 624256, 2012;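 active = normalized GFP-positive differentiation at or above the plate's own cutoff, the solvent-only control mean plus 3 SD; inconclusive = no clear call, values can overlap the other calls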;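 note: cells exposed to compound for four days before flow analysis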
NR2E3 ag-1 = inhibitors of NR2E3-RetCOR corepressor binding, primary screen, NR2E3 agonist project, biochemical, TR-FRET, GST-NR2E3, biotin-RetCOR | Photoreceptor-specific nuclear receptor (Homo sapiens), Q9Y5X4 | 320,000 compounds, 0.12% hits | inhibition of corepressor binding, % at 4.78 µM | AID 2300, 2010 | 1536-well;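 active = percent inhibition above the cutoff of mean plus 3 SD of all tested compounds, set per screening campaign, cut at about 20% in these data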
Target sequence (Q9Y5X4 whole entry, looked up): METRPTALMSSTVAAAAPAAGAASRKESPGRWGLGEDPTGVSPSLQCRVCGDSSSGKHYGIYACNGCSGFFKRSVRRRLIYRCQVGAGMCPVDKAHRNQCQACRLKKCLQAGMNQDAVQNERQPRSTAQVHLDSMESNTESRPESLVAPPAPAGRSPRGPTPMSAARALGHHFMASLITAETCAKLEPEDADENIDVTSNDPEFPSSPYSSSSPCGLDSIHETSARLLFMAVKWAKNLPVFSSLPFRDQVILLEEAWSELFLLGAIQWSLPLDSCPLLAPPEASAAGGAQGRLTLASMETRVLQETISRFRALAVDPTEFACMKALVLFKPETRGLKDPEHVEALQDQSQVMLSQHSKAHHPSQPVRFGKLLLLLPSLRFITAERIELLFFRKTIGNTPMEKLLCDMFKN
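System: GST-tagged NR2E3 plus biotinylated RetCOR corepressor; Amount: 1.35 nM GST-tagged NR2E3 final; Dosing: single nominal compound dose of 4.8 µM; Schedule: 5 h incubation at 4 °C; Technique: TR-FRET with europium anti-GST and streptavidin-D2, 340 nm excitation; Controls: biotin wells as high control, 0.6% DMSO wells as low control.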
NR2E3 ag-2 = NR2E3 agonists in two-hybrid cells, primary screen, cell-based, luminescence, CHO-S, Gal4-NCOR/VP16-NR2E3. luciferase. inhibition of corepressor binding, % at 3.98 µM. 360,000 compounds, 0.35% hits. AID 602229, 2012;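 active = inhibition above the mean of all tested compounds plus 3 SD, cut at about 70% in these data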;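 note: higher means lower luciferase signal from less NR2E3 corepressor binding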
GAA850 FXN act = FXN promoter activators, primary screen, cell-based, luciferase luminescence, HEK293 lucGAA850. HEK293 lucGAA850 FXN promoter luciferase reporter, 24 h; percent of 10 µM SAHA response. activation, % at 6 µM. 360,000 compounds, 0.56% hits;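 active = activation above the average of all compounds screened plus 3 SD, cutoff fixed separately per campaign, cut at about 7.5% in these data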
NR2E3 ag conf = NR2E3 agonist confirmation in cells, cell-based, luminescence, CHO-S two-hybrid. shares compounds with NR2E3 ag-2. CHO-S mammalian two-hybrid NR2E3-NCOR, luciferase luminescence. AID 624378, 2012. inhibition, % at 3.98 µM. 2,300 compounds, 51% hits;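 active = average inhibition above a cutoff equal to the mean inhibition of all tested compounds plus one SD, cut at about 70% in these data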
GAL4-VP16 luc = GAL4-VP16 reporter modulators, confirmation, counter-screen for NR2E3 agonist project, cell-based, luminescence, CHO-S, high throughput | shares compounds with NR2E3 ag-2 | CHO-S GAL4-VP16 luciferase reporter | inhibition, % at 3.98 µM | 2,300 compounds, 29% hits;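 active = mean inhibition above a cutoff equal to the average over all tested compounds plus one standard deviation, cut at about 70% in these data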;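 note: luciferase from a UAS reporter driven by GAL4-VP16 transactivation; higher means less reporter light so more repression of VP16 activity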
Of the large screens only hits and unclear results are named; the others gave an inactive call (follow-up assays come after a bar, where shown).

CCCNC(=O)C1(C)CCN(C(=O)c2c(Cl)cccc2Cl)C1 (configuration not stated)	none (no result: T cell HTS, NR2E3 ag-1)
CC1=C(C(=O)N(C(C)C)C(C)C)CC(CC(=O)NC(c2ccccc2)c2ccccc2)C(=O)N1CCCN1CCCC1=O (configuration not stated)	none (no result: T cell HTS, NR2E3 ag-1, GAA850 FXN act)
Nc1nc2ccc(Cl)cc2cc1C(=O)NCc1ccc(Oc2ccccc2)cc1	NR2E3 ag-2 95.0 (no result: T cell HTS, NR2E3 ag-1, GAA850 FXN act) | NR2E3 ag conf 94.3 | GAL4-VP16 luc 82.0
CCN(CC)c1nc(-c2ccccn2)nc(-c2ccccc2)c1C#N	NR2E3 ag-2 82.6 | NR2E3 ag conf inactive | GAL4-VP16 luc inactive
Cc1ccc(OCc2nnn(CC(=O)NS(=O)(=O)c3c(C)noc3C)c2-c2ccccc2)cc1	none (no result: T cell HTS, NR2E3 ag-1)
CCc1cccc2sc(N3CCN(C(=O)c4ccc([N+](=O)[O-])o4)CC3)nc12	Myeloid diff 2 inconclusive, NR2E3 ag-2 90 | NR2E3 ag conf 76 | GAL4-VP16 luc inactive
NC(=O)NCCC1=CCCCC1	none
CC[C@H](C)C(=O)O[C@H]1C[C@@H](C)C=C2C=C[C@H](C)[C@H](CC[C@@H]3C[C@@H](O)CC(=O)O3)[C@H]21	none | NR2E3 ag conf inactive | GAL4-VP16 luc inactive
Cc1c(N=Cc2ccco2)c(=O)n(-c2ccccc2)n1C	none
CCOC(=O)c1ccc(Nc2sc(C(=O)c3cccc([N+](=O)[O-])c3)c(N)c2C#N)cc1	Myeloid diff 2 inconclusive
COc1ccc(OC)c(CCNC(=O)Cn2nc(C)c3c(C)n(-c4ccc(C)cc4)nc3c2=O)c1	Myeloid diff 2 inconclusive, NR2E3 ag-2 74 | NR2E3 ag conf inactive | GAL4-VP16 luc inactive
Cc1ccc(C(=O)C2=C(O)C(=O)N(Cc3cccnc3)C2c2ccc(N(C)C)cc2)o1 (configuration not stated)	none
COc1ccc(NC(C)=O)cc1S(=O)(=O)Nc1ccc(OCc2ccccc2)cc1	NR2E3 ag-2 73 | NR2E3 ag conf 77 | GAL4-VP16 luc inactive
CCOC(=O)/C(=C\C=C1/Sc2ccccc2N1CC)C(C)=O	none
CCCN(CCC)c1nc(-c2ccccn2)nc2ccccc12	NR2E3 ag-2 103.7 (no result: NR2E3 ag-1) | NR2E3 ag conf 99.1 | GAL4-VP16 luc 85.1
Cc1ccc(OCC(=O)OCC(=O)NC2CCS(=O)(=O)C2)cc1C (configuration not stated)	none (no result: T cell HTS, NR2E3 ag-1)
COc1cccc(NC(=O)CCN2C(=O)c3ccccc3S2(=O)=O)c1	none
CCCCCCCCNS(=O)(=O)CCNC1CC1	none (no result: T cell HTS, NR2E3 ag-1)
O=C(c1ccco1)N1CCN(C2CN(C3CCCCC3)S(=O)(=O)C2)CC1 (configuration not stated)	none (no result: T cell HTS, NR2E3 ag-1, GAA850 FXN act)
O=C(CCc1nnc(CCc2c[nH]c3ccccc23)o1)NC1CCC1	none
CC(C)(C)c1ccc(-n2ncc3c2CCCC3NC(=O)CCN2CCCCC2=O)cc1 (configuration not stated)	none | NR2E3 ag conf inactive | GAL4-VP16 luc inactive
CC1CCN(S(=O)(=O)c2ccc(Oc3ccc([N+](=O)[O-])cc3)cc2)CC1	NR2E3 ag-2 88 | NR2E3 ag conf 91 | GAL4-VP16 luc 76
COc1ccc(-c2coc3c(C(=O)NCC4CC4)cccc23)c(C)c1	none (no result: T cell HTS, NR2E3 ag-1)
CS(=O)(=O)c1ccc(-n2nnc3ccccc32)c([N+](=O)[O-])c1	none
Nc1nc(N)nc(-c2cc(O)ccc2O)n1	NR2E3 ag-2 76 (no result: Myeloid diff 2) | NR2E3 ag conf 85 | GAL4-VP16 luc inactive
